Screens: PubChem, several laboratories
An excerpt weighted towards active compounds, which were near 2.6% of everything screened.
T cell HTS – T cell immune modulation candidate. 2C CD8+ T cell-vesicle binding, flow cytometry; stronger effect = lower value. response (vesicle binding), % at 7 µM. 0.068% of 330,000 active. AID 2052;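 active = response, share of CD8 T cells binding vesicles, and their 90th percentile fluorescence all below set limits, cut at about 80% in these data, passing the limit was not always enough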;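 also: values below 100% mean blocked vesicle binding to the CD8+ T cells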
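incubation = binding step 1.5 h, 37 °C, antibody labelling 20 min, ice | test system = 2C mouse CD8+ T cells | read-out basis = percent CD8+ FL2 mean versus row control | controls = Peptide-free naked vesicles (low) and QL9 vesicles with 0.7% DMSO vehicle (high) | detection = flow cytometry of vesicle-bound cells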
EP2 antag – EP2 receptor (human) inhibition | 0.52% of 260,000 active | P43116 | C6 glioma cells expressing human EP2, cAMP TR-FRET; cells stimulated with saturating PGE2 | inhibition, % at 25 µM;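 active = percent inhibition above 40 after rounding to a whole number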;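 also: rat C6 glioma host cells with rolipram phosphodiesterase inhibitor present; the protocol text gives 20 µM as final concentration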
Target sequence (P43116 whole entry, looked up): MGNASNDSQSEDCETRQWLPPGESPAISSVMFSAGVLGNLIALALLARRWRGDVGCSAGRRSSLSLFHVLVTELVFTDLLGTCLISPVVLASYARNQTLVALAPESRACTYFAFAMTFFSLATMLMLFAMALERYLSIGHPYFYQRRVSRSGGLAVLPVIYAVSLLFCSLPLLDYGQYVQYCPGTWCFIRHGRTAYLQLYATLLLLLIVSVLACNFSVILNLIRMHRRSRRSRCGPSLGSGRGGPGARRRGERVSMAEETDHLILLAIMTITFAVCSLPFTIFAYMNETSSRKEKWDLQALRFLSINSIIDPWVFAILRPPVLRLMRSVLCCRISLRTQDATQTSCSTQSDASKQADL
EP2 mod – modulators of human EP2 prostaglandin E2 receptor | EP2-expressing cells, cAMP HTRF FRET, PGE2 co-stimulation | induction, % at 25 µM | 0.83% of 260,000 active;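 active = compounds whose cAMP rise, as percent of the full-agonist control response, exceeds 60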;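 also: rat C6 glioma line stably carrying human EP2 under a CMV promoter; the protocol text gives 20 µM as final concentration; 100% = response of wells given 1 µM PGE2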
MC4R antagonist – antagonists of human melanocortin 4 receptor (MC4R); MC4R-expressing cells, MTII-stimulated cAMP, LANCE TR-FRET; 0.48% of 360,000 active; P32245; AID 540295; inhibition, % at 6.5 µM;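 active = inhibition above its plate's cutoff, the mean of tested wells on that plate plus 3 SD, cut at about 29% in these data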;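 also: 0% = Melanotan II alone and 100% = Melanotan II plus saturating MCL0020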
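Material: U2OS-MC4R stable cell line | Reagent: Melanotan II challenge after compound preincubation | Doses: One concentration, 6.5 µM nominal | Incubation: 30-min compound preincubation, 1-h Melanotan II challenge, 1-h detection, room temperature | Signal: TR-FRET cAMP assay | Replicates: One well per compound, no replicates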
MC4R barr agon – activates human MC4R beta-arrestin recruitment | activation, % at 8.9 µM | P32245 | U2OS MC4R beta-arrestin complementation, luminescence; percent of melanotan II response, DMSO zero | 0.98% of 360,000 active;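 active = activation above a per-plate cutoff, the mean activation of sample wells on that plate plus 3 SD, cut at about 8% in these data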
Granule exo inh – blocks lytic granule exocytosis; inhibition, % at 10 µM; TALL-104 LAMP-1 surface exposure, flow cytometry; cells stimulated with thapsigargin and PMA; 0.66% of 360,000 active;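 active = inhibition above about 55%, limit read from the data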
EP2 confirm – human EP2 receptor cAMP induction, negative in counter-screens. AID 1080. 47% of 1,300 active. calls only at 20 µM (by protocol). C6 glioma EP2 cells, cAMP HTRF induction; plus low (about EC15) PGE2 agonist. shares compounds with EP2 mod;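 active = cAMP induction above 50% in the main assay while under 30% in all four parallel counter assays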;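 also: rat C6 glioma cells stably expressing human EP2 receptor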
* marks the source's active call; other numbers are inactive results; i = inactive; u = inconclusive; x = not tested or not shown; + = active, no number; ! = a repeat was not active.

SMILES	T cell HTS	EP2 antag	EP2 mod	MC4R antagonist	MC4R barr agon	Granule exo inh	EP2 confirm
CCN(Cc1ccncc1)Cc1c(O)ccc2ccccc12	x	7.9	-46.4	7.7	-3.3	1.6	x
Cc1cccc(NC2=NC(=S)N(c3ccc(C(=O)O)cc3)C23CCCCC3)c1	281.0	x	97.5*	3.3	-1.0	-2.0	+
CC(C)Sc1nc2sc3c(c2c2nnc(SCC(=O)NCc4ccco4)n12)CCCC3	308.8	11.1	58.4	19.4	-0.7	3.0	i
Cc1oc(C)c(S(=O)(=O)NCc2cccs2)c1C(=O)O	338.2	7.0	6.5	3.3	-2.6	2.5	x
CC(=O)Nc1ccc(NC(=O)c2ccc(-c3ccccc3Cl)o2)cc1	x	x	x	-1.4	3.1	-2.9	x
CCOC(=O)c1c(NC(=O)c2ccc(N3C(=O)[C@@H]4[C@H](C3=O)[C@H]3C=C[C@@H]4C3)cc2)sc2c1CC(C)CC2 (some centres not stated)	259.2	16.7	54.6	-1.6	-1.3	1.5	i
C=CCN1C(=O)/C(=C/c2ccsc2)SC1=S	103.6	4.7	4.2	-4.2	2.3	-1.4	x
CCOC(=O)NC(=O)C(=CNc1ccccc1OC)C(=O)NC(=O)OCC	460.2	10.6	17.4	-2.7	-2.2	u	x
Cc1ccc(-c2cc(C(F)(F)F)nn2-c2ccc(S(N)(=O)=O)cc2)cc1	364.9	11.3	65.7*	5.4	8.5*	-4.7	+
Cc1ccccc1C(=N)c1ccccc1Cc1cccc2ccccc12	x	36.8	72.2*	x	x	x	+
COc1ccccc1-c1nnc(SCC(=O)c2ccc(C3CCCCC3)cc2)n1Cc1ccco1	389.8	7.2	53.8	19.7	0.6	-2.7	+
Brc1ccccc1Cn1c(-c2cscn2)nc2ccccc21	319.8	4.1	79.5*	-0.2	9.3*	-3.7	+
CC(=O)c1ccc(N2CCN(C(=O)c3ccc(Br)cc3)CC2)c(F)c1	216.3	10.0	-39.6	6.3	-1.6	-2.8	x
FC(F)(F)c1cccc(/C=N/NC(=S)NC2CCCCC2)c1	243.1	4.5	80.0*	5.4	6.5	-0.4	+
CC(C)COc1ccc(C(=O)N/N=C/c2ccoc2)cc1	562.3	x	x	1.3	0.0	2.0	x
COC(=O)c1ccc(NC(=O)CN2C(=O)C3C4C=CC(C4)C3C2=O)cc1 (configuration not stated)	397.3	5.5	23.5	1.4	-1.4	-4.7	x
CCOC(=O)/C(N=Nc1c(Br)cc(Br)cc1Br)=C(\C)O	421.4	7.6	68.3*	-3.7	-1.2	0.8	i
Cc1cccc(Cn2c(Cc3ccccc3)nc3ccccc32)c1	518.4	9.5	93.0*	5.1	1.2	-3.1	+
Cc1cc(NC(=O)C2=C(O)c3ccccc3S(=O)(=O)N2C)no1	i	10.1	69.2*!	5.5	-0.7	2.5	i
Clc1ccc(-c2nc(N3CCCCC3)nc3ccccc23)cc1	246.1	13.2	39.9	14.5	-0.9	-3.2	x
CCOC(=O)c1sc2nccc(N(C)C)c2c1N=CNOCc1ccccc1	327.8	10.3	74.2*	-19.2	0.9	2.5	+
Cc1cccc(OCc2n[nH]c(=S)n2Cc2ccccc2)c1	372.0	2.0	51.4	3.7	-2.7	-0.9	i
Cn1c(=O)c2c(nc(SCC(=O)c3cccs3)n2Cc2ccc(F)cc2)n(C)c1=O	339.7	32.9	75.0*	-43.9	2.8	-1.5	i
N#Cc1c(-c2c(Cl)cccc2Cl)noc1/C=C/Nc1ccc(C(=O)O)cc1	234.4	5.5	68.5*	-7.4	-1.3	-7.8	+
CC1=CC(C)(C)N2C(=O)C3(SCC(=O)N3c3ccc(F)cc3)c3cc(C)cc1c32 (configuration not stated)	427.4	3.1	76.4*	18.4	6.9	5.2	+
Cc1cccc(NC(=O)CSc2ncnc3c2oc2ccccc23)c1	533.3	15.4	71.3*	-1.6	7.6	-0.5	i
CC(=O)O[C@H]1CC[C@@]2(C)[C@@H](CC[C@H]3[C@H]2CC(=O)[C@]2(C)[C@@H]3C[C@H]3CC(C)=CC(=O)[C@@H]32)C1	x	44.9*	63.8*	x	x	x	i
C[C@H]1CC[C@@H](C(C)(C)O)CC2=C1CC[C@@H]2C	x	6.5	52.5	x	x	x	i
